From PubChem
bIAP inh – blocks bovine intestinal alkaline phosphatase activity | purified bovine IAP, CDP-star luminescence, 30 min | inhibition, % at 20 µM | 190,000 tested, under 10 active | AID 1019;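 active = over 50% inhibition of intestinal alkaline phosphatase at 20 µM in the single-dose screen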
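System: Purified bovine intestinal alkaline phosphatase (IAP) enzyme | Input: IAP diluted 1/65,000,000 in the well | Also added: CDP-star chemiluminescent phosphatase substrate, 30 µM final | Dosing: 20 µM single dose | Times: Enzyme reaction for 30 min at room temperature | Detection: Luminescence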
hIAP activ – increases human intestinal alkaline phosphatase activity; P09923; purified human IAP, CDP-Star luminescence, 30 min; active compounds read high; 1 = vehicle-only enzyme, 0 = enzyme-free background; activation factor at 10 µM; 330,000 compounds, 0.16% hits; AID 2524;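 active = activation factor of the enzyme at least 2-fold when tested at 20 µM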
Target sequence (P09923 whole entry, looked up): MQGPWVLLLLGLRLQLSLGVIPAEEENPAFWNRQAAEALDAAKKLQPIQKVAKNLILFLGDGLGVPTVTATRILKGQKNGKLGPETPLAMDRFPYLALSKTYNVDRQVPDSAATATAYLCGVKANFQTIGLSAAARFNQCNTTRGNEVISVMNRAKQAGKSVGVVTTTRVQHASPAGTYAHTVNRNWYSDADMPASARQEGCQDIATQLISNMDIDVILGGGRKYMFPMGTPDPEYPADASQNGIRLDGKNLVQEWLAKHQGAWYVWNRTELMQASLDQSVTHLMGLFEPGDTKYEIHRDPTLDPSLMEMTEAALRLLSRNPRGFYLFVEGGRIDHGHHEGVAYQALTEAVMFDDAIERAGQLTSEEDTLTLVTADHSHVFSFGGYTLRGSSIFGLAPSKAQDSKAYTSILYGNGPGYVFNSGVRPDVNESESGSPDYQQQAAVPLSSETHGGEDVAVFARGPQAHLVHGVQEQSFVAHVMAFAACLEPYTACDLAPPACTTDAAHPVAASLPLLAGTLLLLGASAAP
mIAP inh – blocks mouse intestinal alkaline phosphatase; purified mouse IAP, CDP-Star luminescence, 30 min; inhibition, % at 10 µM; 330,000 compounds, 0.2% hits; AID 2806;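 active = inhibition of at least 40% at 10 µM in the primary screen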;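 also: plate controls were DMSO with enzyme for no effect and no enzyme wells for full effect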
hIAP inh – blocks human intestinal alkaline phosphatase; purified IAP, CDP-Star luminescence, 30 min; inhibition, % at 10 µM; 330,000 compounds, 0.12% hits; P09923;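 active = inhibition reaching a set limit with compound at 10 µM in the primary screen, cut at about 35% in these data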;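 also: plate controls were DMSO wells with enzyme for no effect and no-enzyme buffer wells for full effect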
bIAP activator – increases bovine intestinal alkaline phosphatase activity. purified bovine IAP, CDP-star luminescence, 30 min; active compounds read high; fold of DMSO-control signal, blank-subtracted. activation factor at 20 µM. 200,000 compounds, 0.17% hits. AID 1016;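 active = activation factor of 2 or more at 20 µM, a signal rise over negative controls twice the positive control's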
mIAP activ – increases mouse intestinal alkaline phosphatase activity | muIAP, CDP-Star luminescence, 30 min; active compounds read high; 1 = vehicle-only enzyme signal, 0 = enzyme-free wells | activation factor at 10 µM | 330,000 compounds, 0.24% hits | AID 2805;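 active = activation factor of at least 2 at 20 µM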
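also added = chemiluminescent substrate CDP-Star | test system = mouse IAP enzyme | signal = chemiluminescence readout | compound = DMSO-dissolved test compounds | incubation = 30 min at room temperature | benchmarks = DMSO wells, no-enzyme wells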
mIAP inh conf – mouse IAP inhibition confirmation. inhibition, % at 10 µM. shares compounds with mIAP inh. 11,000 compounds, 4.7% hits. purified mouse IAP, CDP-Star luminescence, 30 min. AID 434971;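 active = inhibition of at least 40% at 10 µM in either of the two replicates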;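 also: plate controls were DMSO wells with enzyme for no effect and buffer wells lacking enzyme for full effect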
* marks the source's active call; other numbers are inactive results; i = inactive; / = no result given. Hits are enriched below; roughly 0.72% of the tested compounds scored in any of these assays.

SMILES	bIAP inh	hIAP activ	mIAP inh	hIAP inh	bIAP activator	mIAP activ	mIAP inh conf
O=C(Nc1ccccc1)Nc1cc(Cl)cc(Cl)c1	12.5	1.19	-383.6	-19.4	0.9	4.84*	-240.7
C[C@H](CO)N1C[C@H](C)[C@@H](CN(C)S(=O)(=O)c2ccccc2)Oc2ccc(NC(=O)NC3CCCCC3)cc2C1=O	/	0.985	-301.6	1.5	/	4.02*	-178.7
Cc1csc(NC(=O)CSc2nncn2C)n1	4.7	1.15	-7.6	-14.8	1	1.08	/
N#C/C(=C\c1ccc(O)c(O)c1)C(=O)Nc1cccc2ncccc12	/	0.675	66.3*	32.5	/	0.337	76.0*
O=C1CC(=O)N(Cc2ccco2)C(=O)N1	-26.1	1.05	48.1*	-5.0	1.3	0.519	52.7*
C/C(CC(=O)Nc1ccc2ccccc2c1)=N\NC(=O)c1ccc(O)c(O)c1	/	1.06	46.5*	-5.6	/	0.535	67.0*
COc1ccc(C(CNC(=O)Nc2cccc(C)c2)N2CCN(C)CC2)cc1 (configuration not stated)	/	1.24	2.4	-24.3	/	0.976	/
COc1ccccc1NC(=S)NCCSc1ccc(C)cc1	6.4	1.17	-48.9	-16.8	0.9	1.49	/
Cc1ccc(CNC(=O)C2(NC(=O)Nc3ccc(C)cc3)CCCCC2)cc1	-7.4	0.96	i	4.0	1.1	6.62*	-198.1
O=C(CN1CCCc2ccccc21)NC(=O)NC1CCCCC1	-5.0	0.954	-2.6	4.6	1.1	1.03	/
CC(=O)c1cccc(CN2CCC(n3nccc3NC(=O)CCCc3ccccc3)CC2)c1	/	1.23	-10.3	-23.4	/	1.1	/
Cc1ccc(C)c(CN2CCC(CNC(=O)Nc3cccc(Cl)c3C)CC2)c1	/	1.66	-444.9	-66.0	/	5.45*	-147.2
O=C(CSc1nc2ccccc2o1)N/N=C/c1ccc(O)c(O)c1	/	0.74	66.9*	26.0	/	0.331	74.4*
O=C1CC(c2ccc(O)c(O)c2)Oc2c1ccc(O)c2O (configuration not stated)	/	0.724	77.9*	27.6	/	0.221	80.9*
COc1ccc(Br)cc1/C=c1\sc2nc(-c3ccco3)nn2c1=O	5.3	1.03	60.1*	-2.7	0.9	0.399	70.1*
Cc1ccc(/C=c2\sc3nc(-c4ccco4)nn3c2=O)o1	-5.1	1.03	60.1*	-2.6	1.1	0.399	81.4*
O=C(Nc1cccc(F)c1)Nc1cccc(Cl)c1	/	1.14	-259.3	-13.9	/	3.59*	-110.7
CCOC(=O)c1ccc(NC(=O)Nc2ccc3c(c2)OCCO3)cc1	-6.1	1.12	-192.3	-12.2	1.1	2.92*	-106.4
COc1ccc(C(O)c2nc3ccccc3n2C(C)C)cc1 (configuration not stated)	/	1.3	-6.4	-29.9	/	1.06	/
Cn1cccc1C(=O)OCc1cc(Cl)cc2c1OCOC2	-1.3	1.07	6.2	-6.9	1	0.938	24.1*
O=C(CSc1nnc(Nc2ccccc2)s1)NC1CCCC1	/	1.23	6.2	-22.8	/	0.938	/
CCc1cc(=O)[nH]c(-n2[nH]c(-c3ccccc3)cc2=O)n1	-41.8	1.94	30.9	-94.4	1.4	0.691	/
O=C(CSc1nc2nn(-c3ccccc3)c(=O)c-2c2n1CCCCC2)c1ccc(O)c(O)c1	/	0.757	75.6*	24.3	/	0.244	80.9*
COC(=O)CN1C(=O)C(O)(CC(=O)c2ccccc2)c2ccccc21 (configuration not stated)	5.5	1.17	-1.1	-17.3	0.9	1.01	/
O=C(O)C1Nc2c(O)cccc2C2C=CCC12 (configuration not stated)	24.2	1.69	74.5*	-69.0	0.8	0.255	86.3*
COCCNC(=S)N/N=C(\C)c1cccc([N+](=O)[O-])c1	-1.1	0.895	-2.0	10.5	1	1.02	/
